Calls of active or inactive are those of the source. No cut-off for these calls is given here.

One may read the IC50 as the concentration at which inhibition is half-maximal. For orientation: inhibition means the change of the read-out against control, counted positive when it falls.

The nature of test [1]: Antiproliferative activity against human NKYS cells after 48 hrs by CellTiter-Glo assay. Format: functional, cell-based. Background: Cellular ATP, detected with luciferase, serves as a proxy for viable cell number.
The test system of test [2] is MOLM-14. Briefly: Induction of apoptosis in human MOLM14 cells assessed as early apoptotic cells at 3 uM after 48 hrs by Annexin-V FITC/propidium iodide staining based flow cytometry (reference value: 3.6 to 3.7%). The test is classed as functional. An outline of the steps: (§1)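 MOLM-14 cells treated 48 h at the stated concentrations; doxorubicin as positive control. Stained with Annexin V-FITC and propidium iodide and analysed by flow cytometry (at least 10,000 events). Gated quadrants: Annexin V−/PI− viable, Annexin V+/PI− early apoptotic, Annexin V+/PI+ late apoptotic.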
For orientation: In flow cytometry, cells or beads pass a laser one at a time.

In test [3] the target is Mitogen-activated protein kinase 8 (Homo sapiens, UniProt P45983). As to the kind of experiment: Inhibition of full length human MAPK8 (M1 to Q384 residues) expressed in mammalian expression system assessed as residual activity at 100 nM by KINOMEScan assay relative to control. An outline of the steps:
(§2)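 DiscoveRx KINOMEscan competition binding against ATP sites in a 97-kinase panel, with compound at 100 nM. Binding reported as % of control.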

Test [4] concerns MOLM-14. As to the kind of experiment: Induction of apoptosis in human MOLM14 cells assessed as necrotic cells at 3 uM after 48 hrs by Annexin-V FITC/propidium iodide staining based flow cytometry (reference value: 0.1%). The test is classed as functional. The method, boiled down:
as §1

Test [5] deals with Histone deacetylase 7 (Homo sapiens) (UniProt Q8WUI4). As to the kind of experiment: Inhibition of human recombinant N-terminal GST-tagged HDAC7 (518 to 991 residues) expressed in insect cells at 10 uM preincubated with enzyme followed by […] addition measured after 2 hrs by fluorescence assay relative to control. An outline of the steps: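 HDAC enzyme in Tris-HCl pH 8.0 buffer with NaCl, KCl and MgCl2 was pre-incubated with compound from DMSO. Substrate was then added and the reaction ran 2 h at 30 °C. It was stopped with developer containing trichostatin A, and fluorescence (Ex/Em 360/460 nm) was read at plateau. Single test concentration 10 µM.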

The nature of test [6]: Antiproliferative activity against human Jurkat cells. The test is classed as functional, cell-based.
For test [7], the target named is T1, Tyrosine-protein kinase JAK2 (Homo sapiens, UniProt O60674). As to the kind of experiment: Inhibition of human JAK2 JH1 catalytic domain (A829 to G1132 residues) expressed in mammalian expression system assessed as residual activity at 100 nM by KINOMEScan assay relative to control. The method, boiled down: as §2
Test [8] has as its target T1, Tyrosine-protein kinase JAK2. Briefly: Inhibition of JAK2 (unknown origin) preincubated for 20 mins followed by [33P]ATP addition measured after 120 mins by Hotspot assay.
Test [9] has as its target Non-receptor tyrosine-protein kinase TYK2 (Homo sapiens, UniProt P29597). As to the kind of experiment: Inhibition of human TYK2 (V877 to C1187 residues) expressed in mammalian expression system by KINOMEScan assay.
Test [10] in a line: Growth inhibition of human HL60 cells at 4 uM relative to control. The note with it: HL-60, read-out: GI. The test is classed as functional.
In test [11] the target is T2, Protein deacetylase HDAC6 (Homo sapiens) (UniProt Q9UBN7).
T2 sequence (whole entry): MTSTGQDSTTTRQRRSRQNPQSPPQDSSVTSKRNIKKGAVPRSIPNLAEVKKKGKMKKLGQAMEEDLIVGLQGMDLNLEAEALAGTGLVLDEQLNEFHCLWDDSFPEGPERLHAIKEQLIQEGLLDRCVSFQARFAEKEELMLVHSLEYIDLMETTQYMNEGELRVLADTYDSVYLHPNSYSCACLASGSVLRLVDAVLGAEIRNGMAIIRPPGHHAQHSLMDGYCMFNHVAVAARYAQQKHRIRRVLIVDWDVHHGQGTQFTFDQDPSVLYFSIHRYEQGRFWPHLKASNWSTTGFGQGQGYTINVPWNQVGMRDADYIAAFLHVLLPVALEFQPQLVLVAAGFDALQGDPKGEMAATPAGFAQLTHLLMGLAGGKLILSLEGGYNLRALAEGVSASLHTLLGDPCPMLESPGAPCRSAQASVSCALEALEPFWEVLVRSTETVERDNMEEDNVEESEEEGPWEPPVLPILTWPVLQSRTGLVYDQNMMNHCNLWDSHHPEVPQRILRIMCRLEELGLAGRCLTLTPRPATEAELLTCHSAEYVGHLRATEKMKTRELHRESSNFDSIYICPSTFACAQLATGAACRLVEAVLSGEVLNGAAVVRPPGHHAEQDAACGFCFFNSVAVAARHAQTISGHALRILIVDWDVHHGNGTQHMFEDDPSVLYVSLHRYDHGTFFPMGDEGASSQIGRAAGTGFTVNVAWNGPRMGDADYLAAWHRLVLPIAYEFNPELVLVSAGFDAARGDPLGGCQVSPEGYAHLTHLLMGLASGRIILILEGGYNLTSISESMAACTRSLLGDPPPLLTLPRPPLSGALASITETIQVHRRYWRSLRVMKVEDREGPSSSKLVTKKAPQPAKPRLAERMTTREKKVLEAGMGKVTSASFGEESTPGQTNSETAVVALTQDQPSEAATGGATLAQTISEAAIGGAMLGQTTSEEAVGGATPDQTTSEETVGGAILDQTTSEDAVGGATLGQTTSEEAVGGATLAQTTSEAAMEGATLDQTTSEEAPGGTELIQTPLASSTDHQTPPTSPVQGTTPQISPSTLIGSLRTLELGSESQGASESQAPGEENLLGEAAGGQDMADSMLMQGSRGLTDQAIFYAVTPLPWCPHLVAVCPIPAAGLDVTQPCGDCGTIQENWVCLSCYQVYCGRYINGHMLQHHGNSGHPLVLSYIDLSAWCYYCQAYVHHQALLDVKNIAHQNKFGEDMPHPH
As to the kind of experiment: Inhibition of HDAC6 in HEL 92.1.7 cells harboring JAK2 V617F mutant assessed as increase in acetylated tubulin level at 0.1 uM after 1 hr by immunoblot method. The test is classed as cell-based. The method, boiled down: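 HEL92.1.7 cells seeded at 5x10^5/mL and treated 1 h at 0, 0.1, 0.5 and 1 μM. Lysed in RIPA with phosphatase/protease inhibitors, run on 10% SDS-PAGE and blotted to PVDF. Probed for acetyl-tubulin, acetyl-H3 (Lys9/Lys14), p-JAK2 (Y1007/1008) and p-STAT5 (Tyr694); membranes re-probed for tubulin, H3, JAK2 and STAT5. Quantified by densitometry.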
On the technique in general: Immunoblotting shows a protein as a band on a membrane.

In test [12] the target is Mitogen-activated protein kinase 10 (Homo sapiens, UniProt P53779). Briefly: Inhibition of full length human MAPK10 (V28 to Q422 residues) expressed in mammalian expression system by KINOMEScan assay.
Test [13] deals with Tyrosine-protein kinase JAK3 (Homo sapiens) (UniProt P52333). Briefly: Inhibition of JAK3 (unknown origin) at 0.1 uM preincubated for 20 mins followed by [33P]ATP addition measured after 120 mins by Hotspot assay relative to control. An outline of the steps:
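Radiometric HotSpot kinase assay. Buffer: 20 mM HEPES pH 7.5, 10 mM MgCl2, 1 mM EGTA, 0.02% Brij35, 0.02 mg/mL BSA, 0.1 mM Na3VO4, 2 mM DTT, 1% DMSO. Compound added about 20 min before ATP/[33P]ATP (10 μM final). Reactions run 120 min at 25 °C, spotted on P81 filters and washed in phosphoric acid. Activity expressed relative to DMSO after background subtraction. Single-concentration panel at 100 nM in duplicate.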

T1 sequence (O60674 whole entry, the tested form may be a part): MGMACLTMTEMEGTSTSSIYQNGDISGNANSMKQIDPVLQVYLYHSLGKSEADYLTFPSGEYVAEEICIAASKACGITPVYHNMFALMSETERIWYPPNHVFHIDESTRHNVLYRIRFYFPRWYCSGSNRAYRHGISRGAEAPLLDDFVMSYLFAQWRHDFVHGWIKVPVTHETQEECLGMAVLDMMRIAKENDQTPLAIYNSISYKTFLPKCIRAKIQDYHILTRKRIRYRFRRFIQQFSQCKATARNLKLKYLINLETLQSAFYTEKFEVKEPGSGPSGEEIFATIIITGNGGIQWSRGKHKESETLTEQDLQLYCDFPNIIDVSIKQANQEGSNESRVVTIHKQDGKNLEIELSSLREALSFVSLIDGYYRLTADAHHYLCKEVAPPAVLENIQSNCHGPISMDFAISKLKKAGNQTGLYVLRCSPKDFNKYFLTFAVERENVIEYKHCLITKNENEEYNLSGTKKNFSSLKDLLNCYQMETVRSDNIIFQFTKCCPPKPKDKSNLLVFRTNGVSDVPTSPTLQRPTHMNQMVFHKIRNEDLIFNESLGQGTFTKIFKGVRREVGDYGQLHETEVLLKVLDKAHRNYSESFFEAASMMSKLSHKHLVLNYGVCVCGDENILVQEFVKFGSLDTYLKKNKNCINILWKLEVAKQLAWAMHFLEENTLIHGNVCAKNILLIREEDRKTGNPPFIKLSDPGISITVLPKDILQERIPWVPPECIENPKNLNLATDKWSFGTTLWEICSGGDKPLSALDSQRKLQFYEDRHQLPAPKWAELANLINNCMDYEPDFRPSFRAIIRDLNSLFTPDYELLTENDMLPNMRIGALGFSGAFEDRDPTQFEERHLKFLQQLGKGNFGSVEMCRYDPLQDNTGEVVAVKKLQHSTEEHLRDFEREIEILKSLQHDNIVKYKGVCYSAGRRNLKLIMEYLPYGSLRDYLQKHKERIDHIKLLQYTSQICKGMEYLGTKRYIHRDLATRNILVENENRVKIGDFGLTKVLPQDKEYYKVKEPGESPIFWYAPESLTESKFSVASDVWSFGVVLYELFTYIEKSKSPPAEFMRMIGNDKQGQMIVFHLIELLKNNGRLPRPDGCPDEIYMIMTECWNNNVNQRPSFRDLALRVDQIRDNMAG
Non-receptor tyrosine-protein kinase TYK2, sequence (P29597 whole entry, the tested form may be a part): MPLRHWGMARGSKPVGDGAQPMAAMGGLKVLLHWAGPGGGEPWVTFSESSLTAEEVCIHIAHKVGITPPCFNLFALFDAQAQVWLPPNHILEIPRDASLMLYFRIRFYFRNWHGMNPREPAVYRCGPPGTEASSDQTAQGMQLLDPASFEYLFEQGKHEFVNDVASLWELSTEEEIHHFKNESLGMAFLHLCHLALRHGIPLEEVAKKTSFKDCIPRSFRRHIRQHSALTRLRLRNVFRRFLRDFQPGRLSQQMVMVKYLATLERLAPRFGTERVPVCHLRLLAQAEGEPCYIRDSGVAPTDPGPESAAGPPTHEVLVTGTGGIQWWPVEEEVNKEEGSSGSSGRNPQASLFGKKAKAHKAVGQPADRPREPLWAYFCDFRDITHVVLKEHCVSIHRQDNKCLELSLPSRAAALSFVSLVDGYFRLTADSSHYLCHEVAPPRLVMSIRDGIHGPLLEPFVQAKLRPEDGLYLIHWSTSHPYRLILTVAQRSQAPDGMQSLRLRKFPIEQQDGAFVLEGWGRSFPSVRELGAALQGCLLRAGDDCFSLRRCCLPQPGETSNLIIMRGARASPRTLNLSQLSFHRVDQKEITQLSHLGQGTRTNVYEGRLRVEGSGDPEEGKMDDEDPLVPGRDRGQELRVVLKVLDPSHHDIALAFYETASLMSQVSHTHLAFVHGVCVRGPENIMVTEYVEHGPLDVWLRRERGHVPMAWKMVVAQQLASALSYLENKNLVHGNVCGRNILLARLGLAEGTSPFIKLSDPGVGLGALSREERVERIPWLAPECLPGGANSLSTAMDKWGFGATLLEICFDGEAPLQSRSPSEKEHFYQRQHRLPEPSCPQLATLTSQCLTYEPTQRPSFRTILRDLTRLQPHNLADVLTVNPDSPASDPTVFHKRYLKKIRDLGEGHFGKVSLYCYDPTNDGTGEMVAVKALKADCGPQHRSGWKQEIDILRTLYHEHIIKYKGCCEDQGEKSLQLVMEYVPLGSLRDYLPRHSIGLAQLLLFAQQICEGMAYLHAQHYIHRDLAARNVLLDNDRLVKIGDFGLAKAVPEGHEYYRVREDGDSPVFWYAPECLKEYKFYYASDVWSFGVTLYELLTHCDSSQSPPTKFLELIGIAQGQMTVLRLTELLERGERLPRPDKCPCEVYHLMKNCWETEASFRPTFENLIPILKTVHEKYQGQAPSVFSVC
Tyrosine-protein kinase JAK3 (Homo sapiens), sequence (P52333 whole entry): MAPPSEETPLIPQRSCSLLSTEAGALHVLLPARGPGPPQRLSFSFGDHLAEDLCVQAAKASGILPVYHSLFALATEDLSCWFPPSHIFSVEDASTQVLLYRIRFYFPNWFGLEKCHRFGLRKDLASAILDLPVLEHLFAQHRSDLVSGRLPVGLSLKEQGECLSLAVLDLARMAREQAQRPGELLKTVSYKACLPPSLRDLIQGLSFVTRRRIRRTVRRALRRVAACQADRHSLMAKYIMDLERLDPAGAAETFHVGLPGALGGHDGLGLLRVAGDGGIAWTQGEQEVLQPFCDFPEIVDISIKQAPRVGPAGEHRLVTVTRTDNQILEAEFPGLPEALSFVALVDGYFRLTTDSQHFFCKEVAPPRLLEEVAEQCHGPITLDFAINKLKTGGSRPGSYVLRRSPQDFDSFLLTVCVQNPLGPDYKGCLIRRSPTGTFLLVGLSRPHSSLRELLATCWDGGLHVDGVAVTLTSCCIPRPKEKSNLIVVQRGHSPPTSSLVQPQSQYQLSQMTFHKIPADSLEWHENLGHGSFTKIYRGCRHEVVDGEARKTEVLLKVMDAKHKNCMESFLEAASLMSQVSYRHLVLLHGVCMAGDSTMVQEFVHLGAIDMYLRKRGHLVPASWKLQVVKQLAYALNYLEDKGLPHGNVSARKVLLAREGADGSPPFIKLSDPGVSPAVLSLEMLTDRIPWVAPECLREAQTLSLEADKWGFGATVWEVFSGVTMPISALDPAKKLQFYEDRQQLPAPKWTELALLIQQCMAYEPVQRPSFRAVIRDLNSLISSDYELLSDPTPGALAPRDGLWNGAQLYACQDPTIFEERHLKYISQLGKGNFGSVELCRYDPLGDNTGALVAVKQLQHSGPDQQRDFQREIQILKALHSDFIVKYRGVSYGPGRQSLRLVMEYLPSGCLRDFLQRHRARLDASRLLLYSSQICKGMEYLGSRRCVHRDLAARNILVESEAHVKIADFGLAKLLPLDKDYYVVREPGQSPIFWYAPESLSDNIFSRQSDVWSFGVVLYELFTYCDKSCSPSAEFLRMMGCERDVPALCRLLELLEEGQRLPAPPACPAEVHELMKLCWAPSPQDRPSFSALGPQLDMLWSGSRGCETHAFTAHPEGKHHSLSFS
Histone deacetylase 7 (Homo sapiens), sequence (Q8WUI4 whole entry, the tested form may be a part): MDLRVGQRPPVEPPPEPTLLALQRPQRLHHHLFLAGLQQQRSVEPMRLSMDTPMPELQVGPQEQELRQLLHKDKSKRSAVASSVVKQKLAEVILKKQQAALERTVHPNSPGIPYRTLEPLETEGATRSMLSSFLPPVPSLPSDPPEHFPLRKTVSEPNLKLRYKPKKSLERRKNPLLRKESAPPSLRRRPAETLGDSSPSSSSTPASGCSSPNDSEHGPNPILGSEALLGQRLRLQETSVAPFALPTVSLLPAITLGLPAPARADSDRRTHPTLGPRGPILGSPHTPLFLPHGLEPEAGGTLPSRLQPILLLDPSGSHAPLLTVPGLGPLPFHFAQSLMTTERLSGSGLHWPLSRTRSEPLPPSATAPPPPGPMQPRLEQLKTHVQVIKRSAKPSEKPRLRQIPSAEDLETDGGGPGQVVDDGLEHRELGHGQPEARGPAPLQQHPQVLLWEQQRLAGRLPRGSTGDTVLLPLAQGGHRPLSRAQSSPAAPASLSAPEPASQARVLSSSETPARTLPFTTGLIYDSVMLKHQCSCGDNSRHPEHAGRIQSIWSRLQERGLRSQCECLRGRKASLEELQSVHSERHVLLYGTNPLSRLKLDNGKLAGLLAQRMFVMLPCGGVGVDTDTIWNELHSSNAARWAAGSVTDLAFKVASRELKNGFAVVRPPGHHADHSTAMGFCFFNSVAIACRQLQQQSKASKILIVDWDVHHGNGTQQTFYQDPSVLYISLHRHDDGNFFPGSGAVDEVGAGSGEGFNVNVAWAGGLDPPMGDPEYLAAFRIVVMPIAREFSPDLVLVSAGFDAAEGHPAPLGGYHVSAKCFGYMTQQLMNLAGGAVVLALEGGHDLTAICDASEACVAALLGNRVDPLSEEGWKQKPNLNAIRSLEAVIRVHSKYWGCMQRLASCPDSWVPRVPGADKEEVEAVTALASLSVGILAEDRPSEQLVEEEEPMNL
Mitogen-activated protein kinase 8, sequence (P45983 whole entry, the tested form may be a part): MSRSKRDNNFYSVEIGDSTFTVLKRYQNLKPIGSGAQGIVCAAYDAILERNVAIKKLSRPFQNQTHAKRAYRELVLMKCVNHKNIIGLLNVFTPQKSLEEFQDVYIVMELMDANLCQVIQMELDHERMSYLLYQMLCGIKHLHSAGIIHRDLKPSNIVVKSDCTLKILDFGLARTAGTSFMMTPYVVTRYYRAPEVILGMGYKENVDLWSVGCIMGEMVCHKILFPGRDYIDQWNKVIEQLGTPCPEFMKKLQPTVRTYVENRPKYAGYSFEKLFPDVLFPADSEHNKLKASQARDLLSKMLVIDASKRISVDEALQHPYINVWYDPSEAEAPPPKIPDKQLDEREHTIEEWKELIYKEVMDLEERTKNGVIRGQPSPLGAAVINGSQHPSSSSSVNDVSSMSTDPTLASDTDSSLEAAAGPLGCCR

For `O=C(CCCCCCOc1ccc2cc1COC/C=C/COCc1cccc(c1)-c1ccnc(n1)N2)NO`, the IC50 in test [1] is 1.08 µM; in test [6] it was 1.19 µM; in test [8] it was 0.0014 µM; in test [9], 0.01 to 1 µM; in test [12], 1 to 10 µM. Moreover, the Activity turned out to be 24.4% in [2], 26% in [3], 1.3% in [4] and 0% in [7]. Besides, the values for the inhibition in test [5] and in [13] were 1.3% and 55%, respectively. Moreover, the inhibition of growth at 4 µM in test [10] stood at 47%. The inhibition entry in [11] was “Active”.
